Screening results from PubChem.
Hits are enriched below; roughly 4.6% of the tested compounds scored in any of these assays.
CHO parental Ca = counter-screen for OX1R antagonists: effect in parental CHO cells. parental CHO-K1, ATP-induced calcium, Fluo-8 fluorescence. 0.63% of 330,000 active. inhibition, % at 5.6 µM. AID 463079;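 active means inhibition above that plate's mean sample inhibition plus 3 SD, cut at about 26% in these data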;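 further: 0% = ATP-challenged DMSO wells and 100% = DMSO wells without ATP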
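Assay system: parental CHO cells; Read-out basis: percent inhibition of ATP-evoked calcium rise, normalized to controls; Benchmarks: ATP and no-ATP DMSO wells; Compound dosing: single nominal dose of 5.6 µM per compound; Signal: Fluo-8 calcium dye fluorescence; Also added: ATP as calcium-mobilizing challenge; Repeats: singlicate.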
TAAR1 agonist = agonists of human TAAR1; Q96RJ0; CHO RD-HGA16 TAAR1, Fluo-8 calcium fluorescence; vehicle wells 0%, saturating PEA agonist 100%; activation, % at 3 µM; 0.99% of 360,000 active; AID 624467;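 active means activation above the mean activation of all test compounds in the run plus 3 SD, cut at about 38% in these data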
Target sequence (Q96RJ0 whole entry, looked up): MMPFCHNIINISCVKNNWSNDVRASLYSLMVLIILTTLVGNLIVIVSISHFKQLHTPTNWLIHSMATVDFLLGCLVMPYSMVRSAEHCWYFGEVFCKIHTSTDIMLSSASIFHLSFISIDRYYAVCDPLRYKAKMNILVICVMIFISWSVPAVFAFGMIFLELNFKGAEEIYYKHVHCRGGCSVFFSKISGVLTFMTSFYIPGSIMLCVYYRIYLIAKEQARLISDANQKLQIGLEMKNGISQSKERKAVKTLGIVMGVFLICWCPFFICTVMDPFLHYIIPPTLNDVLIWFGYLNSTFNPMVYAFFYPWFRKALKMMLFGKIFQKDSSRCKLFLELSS
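Signal – calcium-sensitive Fluo-8 signal, excitation 470-495, emission 515-575 nm · System – RD-HGA16 (CHO) cells co-expressing Gα16 and hTAAR1 · Incubation – 17-24 h seeding, 75 min 37 °C dye, 30 min RT · Compound dosing – 3 µM single concentration · Repeats – no replicates (n 1)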
OX1R antag-1 = OX1R (human) antagonism. OX1R-expressing cells, FRET antagonist read-out. inhibition, % at 6.6 µM. 1.8% of 330,000 active. AID 485270; in the data active means inhibition mostly above about 38%, no sharp cut-off; inactive means mostly below about 40%;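 further: 0% = agonist challenge alone and 100% = reference antagonist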
Target sequence (O43613 whole entry, looked up): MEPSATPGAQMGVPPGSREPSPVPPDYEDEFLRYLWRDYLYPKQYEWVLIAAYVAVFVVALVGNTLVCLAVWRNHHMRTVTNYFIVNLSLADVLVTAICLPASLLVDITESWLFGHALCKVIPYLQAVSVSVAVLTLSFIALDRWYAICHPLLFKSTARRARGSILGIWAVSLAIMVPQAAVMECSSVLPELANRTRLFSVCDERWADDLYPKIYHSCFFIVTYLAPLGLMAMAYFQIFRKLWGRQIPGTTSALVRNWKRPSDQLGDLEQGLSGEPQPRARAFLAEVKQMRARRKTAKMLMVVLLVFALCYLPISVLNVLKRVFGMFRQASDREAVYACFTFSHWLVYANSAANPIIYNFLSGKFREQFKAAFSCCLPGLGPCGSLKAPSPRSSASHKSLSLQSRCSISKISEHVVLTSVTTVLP
OX1R antag-2 = human HCRTR1 antagonism. inhibition, % at 5 µM. AID 434989. 0.43% of 330,000 active. O43613. CHO/OX1R cells, Fluo-8 calcium fluorescence, orexin A;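 active means inhibition above its plate's threshold, mean inhibition of all tested compounds on the plate plus 3 SD, cut at about 37% in these data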;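 further: 0% = orexin A challenge wells and 100% = SB-334867-A antagonist wells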
TAAR1 antag = human TAAR1 antagonism | Q96RJ0 | CHO RD-HGA16 TAAR1, Fluo-8 calcium fluorescence, antagonist | inhibition, % at 3 µM | 1.5% of 360,000 active;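 active means inhibition above a per-plate cutoff, the mean inhibition of test compounds on that plate plus 3 SD, cut at about 49% in these data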;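 further: 0% = DMSO plus EC80 beta-PEA response and 100% = DMSO alone without agonist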
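Test system: CHO RD-HGA16 cells bearing hTAAR1 | Reagent: β-PEA, EC80 | Compound dosing: 3 µM, single point | Schedule: Dye loading 75 min at 37 °C, then 30 min room temperature | Signal: Calcium fluorescence with Fluo-8 | Evaluation: Percent inhibition of PEA-evoked calcium signal, max/basal emission ratio | Control set: DMSO-only wells and EC80 β-PEA-stimulated wells | Repeats: Singlicate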
GPR7 antag = human neuropeptides B/W receptor 1 antagonism; 1.1% of 290,000 active; P48145; inhibition, % at 4.4 µM; GPR7-expressing cells, fluorescence antagonist assay; in the data active means inhibition above about 16%, passing the limit was not always enough;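 further: cells stimulated with the agonist NPW; 0% = agonist with vehicle and 100% = vehicle without agonist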
nonsel antag count = nonselective antagonism, TAAR1 counter-screen; 77% of 2,400 active; shares compounds with TAAR1 antag; counterscreen cell line, calcium fluorescence, antagonist mode; AID 651780; inhibition, % at 3 µM; in the data active means inhibition above about 22%;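 further: CHO-Ga16 host cells stimulated with ATP at an EC80 level; 0% = agonist EC80 plus vehicle and 100% = vehicle without agonist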
TAAR1 antag conf = confirmation of human TAAR1 antagonists. TAAR1-expressing cells, fluorescence antagonist read-out. inhibition, % at 3 µM. 40% of 2,400 active. AID 651785. shares compounds with TAAR1 antag; in the data active means inhibition above about 49%;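 further: CHO-Ga16 host cells challenged with agonist PEA near its EC80; 0% = agonist at EC80 plus vehicle and 100% = vehicle with no agonist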
Ga16 nonsel ag = nonselective Ga16 agonism, counter-screen. shares compounds with TAAR1 antag. Ga16-expressing cells, calcium fluorescence, agonist counterscreen. activation, % at 3 µM. 18% of 2,400 active; in the data active means activation above about 12%;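 further: 0% = vehicle wells and 100% = saturating stimulus response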
TAAR1 ag count = activates human TAAR1 in antagonist counter-screen; shares compounds with TAAR1 antag; hTAAR1 cell line, fluorescence activation, agonist mode; activation, % at 3 µM; 2% of 2,400 active; AID 651955; in the data active means activation above about 37%;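 further: CHO cells stably expressing TAAR1 with calcium dye readout; 0% = DMSO vehicle and 100% = full agonist response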
Active calls of the source: *.

`COc1ccc(CC(=O)Nc2cccc(-c3nnc(-c4ccccc4)o3)c2)cc1OC` gave TAAR1 agonist 29.0, TAAR1 antag 71.4*, GPR7 antag -17.0, nonsel antag count 56.7*, TAAR1 antag conf 72.5*, Ga16 nonsel ag 18.1* and TAAR1 ag count 16.7.
`CCOC(=O)c1c(C)[nH]c(C(=O)N/N=C/c2cccc(OC)c2)c1C` gave CHO parental Ca -8.6, TAAR1 agonist 17.0, OX1R antag-1 14.9, OX1R antag-2 -29.1, TAAR1 antag 55.0*, GPR7 antag 5.9, nonsel antag count 20.8, TAAR1 antag conf 41.3, Ga16 nonsel ag 11.5 and TAAR1 ag count 12.4.
Screening CCOC(=O)C(Cc1ccc(NC(=O)/C(=C\c2ccccc2)NC(=O)c2ccccc2)cc1)N1C(=O)c2ccccc2C1=O (stereo not given) returned CHO parental Ca -2.5, TAAR1 agonist 5.1, OX1R antag-1 5.6, OX1R antag-2 -6.2, TAAR1 antag 18.9 and GPR7 antag -9.8.
For Cc1ccc(OCC(=O)Nc2cccc(-c3nnc(-c4ccccc4)o3)c2)c(C)c1 the results were CHO parental Ca -15.9, TAAR1 agonist 15.1, OX1R antag-1 13.8, OX1R antag-2 -23.1, TAAR1 antag 65.9*, GPR7 antag -13.1, nonsel antag count 41.4*, TAAR1 antag conf 64.0*, Ga16 nonsel ag 6.7 and TAAR1 ag count 5.0.
CCN(CC)C(=O)Cn1cc(C(=O)C(=O)N2CCc3ccccc32)c2ccccc21 was read as CHO parental Ca -3.5, TAAR1 agonist -1.5, OX1R antag-1 35.8, OX1R antag-2 -26.5, TAAR1 antag 0.6 and GPR7 antag -4.7.
Screening COC(=O)C1=C(C)N(Cc2ccc(F)cc2)C(=S)NC1c1cccc(Br)c1 (stereo not given) returned TAAR1 agonist -1.0, TAAR1 antag 54.2*, nonsel antag count 19.0, TAAR1 antag conf 26.9, Ga16 nonsel ag 2.6 and TAAR1 ag count 4.4.
Screening Cc1nc(-c2ccc(S(=O)(=O)Oc3ccccc3Cl)s2)cs1 returned CHO parental Ca 57.5*, TAAR1 agonist 8.7, OX1R antag-1 5.6, OX1R antag-2 9.5, TAAR1 antag 78.7*, GPR7 antag 2.0, nonsel antag count 28.1*, TAAR1 antag conf 49.1*, Ga16 nonsel ag 2.3 and TAAR1 ag count 3.2.
C=CC[C@@H](CC(=O)N(CCO)Cc1ccccc1)C(=O)N[C@H](COC(=O)[C@@H](CC=C)Cc1ccc(F)cc1)Cc1ccccc1 was read as CHO parental Ca -8.8, TAAR1 agonist 11.3, OX1R antag-1 4.7, OX1R antag-2 28.8, TAAR1 antag 75.5*, nonsel antag count 27.2*, TAAR1 antag conf 47.7, Ga16 nonsel ag 7.4 and TAAR1 ag count 7.3.
`CC(C)[C@@H]1NC(=O)c2cc([N+](=O)[O-])cc(I)c2NCCCC[C@@H](C(=O)NC(CC(=O)O)C(N)=O)NC(=O)[C@H](CO)NC1=O` (stereo not given in full) gave GPR7 antag -5.1.
Screening COc1ccccc1CCn1cnc(-c2cccc(F)c2)c1CC(C)C returned TAAR1 agonist 18.6, TAAR1 antag 50.7*, nonsel antag count 34.9*, TAAR1 antag conf 66.7*, Ga16 nonsel ag 15.9* and TAAR1 ag count 54.8*.
COc1ccc(CCNC(=O)C(=O)NCC2CCCN2S(=O)(=O)c2ccccc2)cc1 (stereo not given) was read as CHO parental Ca -21.6, TAAR1 agonist 14.2, OX1R antag-1 21.9, OX1R antag-2 4.9, TAAR1 antag 65.0*, nonsel antag count 27.4*, TAAR1 antag conf 49.8*, Ga16 nonsel ag 10.5 and TAAR1 ag count 18.1.
For CCN(CC(=O)Nc1ccc(NC(C)=O)cc1)C(=O)c1ccc(N(C)S(=O)(=O)c2ccc(C)cc2)cc1 the results were TAAR1 agonist -3.9, TAAR1 antag 101.3*, nonsel antag count 0.6, TAAR1 antag conf -2.2, Ga16 nonsel ag 1.3 and TAAR1 ag count -2.4.
COc1ccc(-c2cn(Cc3ccc4ccccc4c3)nn2)cc1 was read as CHO parental Ca 20.1, TAAR1 agonist 30.5, OX1R antag-1 15.5, OX1R antag-2 -0.3, TAAR1 antag 106.3*, GPR7 antag -1.0, nonsel antag count 46.3*, TAAR1 antag conf 80.7*, Ga16 nonsel ag 9.6 and TAAR1 ag count 14.5.
Screening COc1ccc(CNC(=O)C(OC(=O)c2ccco2)c2ccc(F)cc2)cc1 (stereo not given) returned CHO parental Ca -25.1, TAAR1 agonist 0.6, OX1R antag-1 17.0, OX1R antag-2 -23.8, TAAR1 antag 16.7 and GPR7 antag -6.5.
O=C(O)c1ccc(Cl)c(S(=O)(=O)Nc2ccc(OCc3ccccc3)cc2)c1 was read as CHO parental Ca 2.3, TAAR1 agonist 3.8, OX1R antag-1 16.9, OX1R antag-2 3.1, TAAR1 antag -11.6 and GPR7 antag -3.6.
Screening CN1CCN(S(=O)(=O)c2cccc(C(=O)N(Cc3ccccc3)c3ccccc3)c2)CC1 returned CHO parental Ca -24.2, TAAR1 agonist 3.3, OX1R antag-1 15.7, OX1R antag-2 -13.5, TAAR1 antag -26.7 and GPR7 antag -5.9.
For Cc1ccc(C(=O)Nc2ccsc2C(=O)O)cc1 the results were CHO parental Ca -10.2, TAAR1 agonist 2.9, OX1R antag-1 13.8, OX1R antag-2 1.1, TAAR1 antag 1.6 and GPR7 antag 4.8.
Screening C[C@H]1CN([C@@H](C)CO)C(=O)c2cc(C#Cc3ccccn3)cnc2O[C@@H]1CN(C)Cc1ccccc1 returned TAAR1 agonist 0.5 and TAAR1 antag -8.5.
Cc1c(-c2ccccc2)nc2ccccc2c1C(=O)OCC(=O)Nc1ncc(C(F)(F)F)cc1Cl was read as CHO parental Ca -25.4, TAAR1 agonist 5.0, OX1R antag-1 6.2, OX1R antag-2 -18.3, TAAR1 antag 53.4*, GPR7 antag -9.2, nonsel antag count 14.3, TAAR1 antag conf 27.7, Ga16 nonsel ag 4.6 and TAAR1 ag count 9.6.
`CC(C)CN(C(=O)CN1CCN(c2ccc([N+](=O)[O-])cc2)CC1)c1c(N)n(CC(C)C)c(=O)[nH]c1=O` gave CHO parental Ca -15.2, TAAR1 agonist 8.0, OX1R antag-1 26.1, OX1R antag-2 -12.9, TAAR1 antag -14.1 and GPR7 antag -6.4.
